Experiments:
Liver [1] = assay: Upregulation of IP-10 mRNA expression levels in C57BL/6J mouse liver at 3 mg/kg, po by RT-qPCR analysis (reference value: 1); type: functional
Cynomolgus monkey [2] = assay: Activation of monocytes in cynomolgus monkey plasma assessed as upregulation of MCP1 levels at 1 mg/kg, po after 24 hrs by Luminex assay (reference value: 385 pg/ml); type: functional, Macaca fascicularis
Cynomolgus monkey [3] = assay: Proinflammatory activity in cynomolgus monkey plasma assessed as IL-6 levels at 3 mg/kg, po after 24 hrs by Luminex assay (reference value: 80 pg/ml); type: functional, Macaca fascicularis
Liver [4] = assay: Proinflammatory activity in C57BL/6J mouse liver assessed as CXCL-1 levels at 10 mg/kg, po by multiplex assay (reference value: 25 pg/g); type: functional
Liver [5] = assay: Induction of IFNalpha levels in C57BL/6J mouse liver at 1 mg/kg, po by ELISA (reference value: 30 pg/g); type: functional
Cynomolgus monkey [6] = assay: Upregulation of Tlr7 expression in cynomolgus monkey plasma at 3 mg/kg, po after 24 hrs by Fluidigm RT-qPCR analysis (reference value: 1.8); type: functional, Macaca fascicularis
Liver [7] = assay: Proinflammatory activity in C57BL/6J mouse liver assessed as TNFalpha levels at 10 mg/kg, po by multiplex assay (reference value: 15 pg/g); type: functional
Liver [8] = assay: Proinflammatory activity in C57BL/6J mouse liver assessed as IL-6 levels at 10 mg/kg, po by multiplex assay (reference value: 10 pg/g); type: functional
Plasma [9] = assay: Anti-inflammatory activity in C57BL/6J mouse plasma assessed as IL-10 levels at 10 mg/kg, po by multiplex assay (reference value: 120 pg/ml); type: functional
Outline: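 Single oral gavage in 20% HP-β-CD to healthy C57BL/6 mice, groups of 15 at 0.3, 1, 3, 10 or 30 mg/kg. Three mice per group sacrificed at 0.5, 1, 2, 4 or 7 h. Plasma and liver cytokines by multiplex, maximum level reported, rounded to nearest multiple of 5.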

Plasma [10] = assay: Proinflammatory activity in C57BL/6J mouse plasma assessed as CXCL-1 levels at 1 mg/kg, po by multiplex assay (reference value: 230 pg/ml); type: functional
[11] = molecular target: T1, Toll-like receptor 7 (Homo sapiens) (UniProt Q9NYK1); assay: Agonist activity at human TLR7 expressed in HEK293 cells assessed as induction of receptor activation incubated for 6 hrs by NF-kappaB-luciferase reporter gene assay; type: cell-based
T1 sequence (whole entry): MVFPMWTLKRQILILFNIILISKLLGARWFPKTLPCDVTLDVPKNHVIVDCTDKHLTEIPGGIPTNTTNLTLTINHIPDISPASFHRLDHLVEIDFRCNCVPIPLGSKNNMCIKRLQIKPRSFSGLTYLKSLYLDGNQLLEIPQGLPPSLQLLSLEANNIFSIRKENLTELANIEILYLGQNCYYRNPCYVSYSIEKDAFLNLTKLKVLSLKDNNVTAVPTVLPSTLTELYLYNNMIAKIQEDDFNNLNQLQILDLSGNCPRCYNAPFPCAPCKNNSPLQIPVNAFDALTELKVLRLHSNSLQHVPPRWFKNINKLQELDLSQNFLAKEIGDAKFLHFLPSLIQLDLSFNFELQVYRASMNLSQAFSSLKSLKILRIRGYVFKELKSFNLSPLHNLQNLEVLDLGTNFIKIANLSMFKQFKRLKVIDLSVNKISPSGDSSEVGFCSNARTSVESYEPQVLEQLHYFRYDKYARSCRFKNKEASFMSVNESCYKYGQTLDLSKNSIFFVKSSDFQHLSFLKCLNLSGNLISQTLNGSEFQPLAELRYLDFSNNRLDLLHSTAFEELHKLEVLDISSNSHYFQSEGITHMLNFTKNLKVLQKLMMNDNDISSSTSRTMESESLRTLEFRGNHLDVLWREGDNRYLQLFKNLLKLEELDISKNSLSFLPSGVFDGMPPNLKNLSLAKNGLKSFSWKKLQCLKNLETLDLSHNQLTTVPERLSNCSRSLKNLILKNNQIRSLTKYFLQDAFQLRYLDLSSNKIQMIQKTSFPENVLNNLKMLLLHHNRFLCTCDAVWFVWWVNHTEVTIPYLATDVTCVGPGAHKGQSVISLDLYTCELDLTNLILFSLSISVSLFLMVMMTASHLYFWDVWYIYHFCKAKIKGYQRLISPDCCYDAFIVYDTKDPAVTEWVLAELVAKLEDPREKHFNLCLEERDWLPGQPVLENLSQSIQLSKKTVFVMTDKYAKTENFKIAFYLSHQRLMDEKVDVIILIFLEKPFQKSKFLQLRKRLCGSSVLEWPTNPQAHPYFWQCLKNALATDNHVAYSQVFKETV
Outline: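 HEK cell-based assay using a wild-type TLR7 expression vector; a parallel TLR8 vector construct served for selectivity. Results are expressed as lowest effective concentration (LEC), averaged over independent experiments where determined two or more times. A separate HEK 293 cytotoxicity (TOX) assay gave CC50 alongside.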

Cynomolgus monkey [12] = assay: Proinflammatory activity in cynomolgus monkey plasma assessed as IL-8 levels at 30 mg/kg, po after 24 hrs by Luminex assay (reference value: 430 pg/ml); type: functional, Macaca fascicularis
[13] = Stability in rat hepatocytes assessed compound turnover at 1 uM after 60 mins; type: ADME, cell-based, Hepatocyte; details: read-out: Drug metabolism
[14] = Cmax in C57BL/6J mouse plasma at 30 mg/kg, po by LC-MS analysis; type: ADME, organism-based; parameters: dose 30 mg/kg, route oral
Outline: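 Healthy C57BL/6 mice, groups of 15, given a single oral dose (0.3, 1, 3, 10 or 30 mg/kg) in 20% HP-β-CD. Blood drawn at 0.5 h. Three mice per group sacrificed at 0.5, 1, 2, 4 or 7 h, and compound in plasma and liver measured by LC−MS. Values rounded to whole numbers.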

[15] = AUC (0 to last) in cynomolgus monkey plasma at 3 mg/kg, po by LC-MS analysis; type: ADME, organism-based, Macaca fascicularis; parameters: dose 3 mg/kg, time 0 - last, route oral
Outline: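 Healthy cynomolgus monkeys received single oral doses of 1, 3, 9 and 30 mg/kg, with a 2-week wash-out between doses. Systemic compound concentrations were measured by LC–MS at 0.25, 0.5, 1, 2, 4, 8 and 24 h postdose.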

Mus musculus = assay: Toxicity in C57BL/6J mouse assessed as change in body temperature at 1 to 30 mg/kg, po; type: organism-based; details: in vivo
Cynomolgus monkey [16] = assay: Activation of monocytes in cynomolgus monkey plasma assessed as upregulation of IL1Ra levels at 3 mg/kg, po after 24 hrs by Luminex assay (reference value: 320 pg/ml); type: functional, Macaca fascicularis
Plasma [17] = assay: Proinflammatory activity in C57BL/6J mouse plasma assessed as TNFalpha levels at 30 mg/kg, po by multiplex assay (reference value: 70 pg/ml); type: functional
Liver [18] = assay: Proinflammatory activity in C57BL/6J mouse liver assessed as IL-6 levels at 30 mg/kg, po by multiplex assay (reference value: 10 pg/g); type: functional

For `CCC[C@@H](CCO)Nc1nc(N)nc2c(F)cccc12`, the “fold change (FC)” value (Liver [1]) was 845, the Activity (Cynomolgus monkey [2]) was 2820 pg/mL and the Activity (Cynomolgus monkey [3]) was 200 pg/mL. The Activity (Liver [4]) was 48485 pg/g, the Activity (Liver [5]) was 215 pg/g and the “fold change (FC)” value (Cynomolgus monkey [6]) was 5.1. For the same compound, the Activity (Liver [7]) was 8330 pg/g, the Activity (Liver [8]) was 3450 pg/g and the Activity (Plasma [9]) was 29450 pg/mL. For the same compound, the Activity (Plasma [10]) was 2155 pg/mL, the MEC [11] was 0.15 µM and the Activity (Cynomolgus monkey [12]) was 1840 pg/mL. The metabolised at 1 h, 1 µM [13] was 96%, the Cmax [14] was 813 ng/mL and the AUC(0-t) [15] was 383 ng·h/mL. For the same compound, the Activity (Mus musculus) was “Non-Toxic”, the Activity (Cynomolgus monkey [16]) was 2020 pg/mL and the Activity (Plasma [17]) was >10000 pg/mL. It also gave an Activity (Liver [18]) of 7555 pg/g.

Source: ChEMBL document CHEMBL4130635, “2,4-Diaminoquinazolines as Dual Toll-like Receptor (TLR) 7/8 Modulators for the Treatment of Hepatitis B Virus” (J Med Chem, 2018)
